Experimental data reported in ChEMBL document CHEMBL1255300, “Pharmacodynamics of the antibacterial effect and emergence of resistance to tomopenem, formerly RO4908463/CS-023, in an in vitro pharmacokinetic model of Staphylococcus aureus infection” (Antimicrob Agents Chemother, 2008).

How the values were obtained:
Format in all cases: functional
Staphylococcus aureus [1] = test: Antibacterial activity against methicillin-resistant Staphylococcus aureus 33922 infected in in vitro pharmacokinetic model assessed as time required to 99% killing at 3 mg/ml using 10^6 CFU/ml inoculum
Staphylococcus aureus [2] = test: Antibacterial activity against methicillin-resistant Staphylococcus aureus 33827 infected in in vitro pharmacokinetic model assessed as time required to 99% killing at 3 mg/ml using 10^6 CFU/ml inoculum
Staphylococcus aureus [3] = test: Antibacterial activity against methicillin-resistant Staphylococcus aureus 33815 infected in in vitro pharmacokinetic model assessed as time required to 99% killing at 3 mg/ml using 10^6 CFU/ml inoculum
Procedure, shortened: (§1)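 Single-compartment model in 10% MHB at 37°C with 10^6 CFU/ml inoculum. Log change in count from time 0 and times to 99%/99.9% kill from serial spiral-plate counts; at least triplicate.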

Staphylococcus aureus [4] = test: Antibacterial activity against methicillin-resistant Staphylococcus aureus 33922 infected in in vitro pharmacokinetic model assessed as reduction in viable count at 3 mg/ml after 12 hrs using 10^6 CFU/ml inoculum
Staphylococcus aureus [5] = test: Antibacterial activity against methicillin-resistant Staphylococcus aureus 33827 infected in in vitro pharmacokinetic model assessed as reduction in viable count at 3 mg/ml after 12 hrs using 10^6 CFU/ml inoculum
Staphylococcus aureus [6] = test: Antibacterial activity against methicillin-resistant Staphylococcus aureus 33815 infected in in vitro pharmacokinetic model assessed as reduction in viable count at 3 mg/ml after 12 hrs using 10^6 CFU/ml inoculum; procedure, shortened: as §1
Staphylococcus aureus [7] = test: Antibacterial activity against methicillin-resistant Staphylococcus aureus 33922 infected in in vitro pharmacokinetic model assessed as reduction in viable count at 3 mg/ml after 24 hrs using 10^6 CFU/ml inoculum
Staphylococcus aureus [8] = test: Antibacterial activity against methicillin-resistant Staphylococcus aureus 33827 infected in in vitro pharmacokinetic model assessed as reduction in viable count at 3 mg/ml after 24 hrs using 10^6 CFU/ml inoculum
Staphylococcus aureus [9] = test: Antibacterial activity against methicillin-resistant Staphylococcus aureus 33815 infected in in vitro pharmacokinetic model assessed as reduction in viable count at 3 mg/ml after 24 hrs using 10^6 CFU/ml inoculum; procedure, shortened: as §1
Staphylococcus aureus [10] = test: Antibacterial activity against methicillin-resistant Staphylococcus aureus 33922 infected in in vitro pharmacokinetic model assessed as reduction in viable count at 3 mg/ml after 36 hrs using 10^6 CFU/ml inoculum
Staphylococcus aureus [11] = test: Antibacterial activity against methicillin-resistant Staphylococcus aureus 33827 infected in in vitro pharmacokinetic model assessed as reduction in viable count at 3 mg/ml after 36 hrs using 10^6 CFU/ml inoculum
Staphylococcus aureus [12] = test: Antibacterial activity against methicillin-resistant Staphylococcus aureus 33815 infected in in vitro pharmacokinetic model assessed as reduction in viable count at 3 mg/ml after 36 hrs using 10^6 CFU/ml inoculum; procedure, shortened: as §1
Staphylococcus aureus [13] = test: Antibacterial activity against methicillin-resistant Staphylococcus aureus 33922 infected in in vitro pharmacokinetic model assessed as reduction in viable count at 3 mg/ml after 48 hrs using 10^6 CFU/ml inoculum
Staphylococcus aureus [14] = test: Antibacterial activity against methicillin-resistant Staphylococcus aureus 33827 infected in in vitro pharmacokinetic model assessed as reduction in viable count at 3 mg/ml after 48 hrs using 10^6 CFU/ml inoculum
Staphylococcus aureus [15] = test: Antibacterial activity against methicillin-resistant Staphylococcus aureus 33815 infected in in vitro pharmacokinetic model assessed as reduction in viable count at 3 mg/ml after 48 hrs using 10^6 CFU/ml inoculum; procedure, shortened: as §1
Staphylococcus aureus [16] = test: Antibacterial activity against methicillin-resistant Staphylococcus aureus 33922 infected in in vitro pharmacokinetic model assessed as time required to 99.9% killing at 3 mg/ml using 10^6 CFU/ml inoculum
Staphylococcus aureus [17] = test: Antibacterial activity against methicillin-resistant Staphylococcus aureus 33827 infected in in vitro pharmacokinetic model assessed as time required to 99.9% killing at 3 mg/ml using 10^6 CFU/ml inoculum
Staphylococcus aureus [18] = test: Antibacterial activity against methicillin-resistant Staphylococcus aureus 33815 infected in in vitro pharmacokinetic model assessed as time required to 99.9% killing at 3 mg/ml using 10^6 CFU/ml inoculum; procedure, shortened: as §1
Staphylococcus aureus [19] = test: AUBKC (0 to 24 hrs) in methicillin-resistant Staphylococcus aureus 33922 infected in in vitro pharmacokinetic model at 3 mg/ml using 10^6 CFU/ml inoculum
Procedure, shortened: (§2)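 Run in a single-compartment in vitro PK model at 37°C in 10% MHB, flow 47.9 ml/h, 10^6 CFU/ml inoculum. Viable counts over 48 h. AUBKC 0-24 and 0-48 h by log-linear trapezoidal rule, at least triplicate.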

Staphylococcus aureus [20] = test: AUBKC (0 to 24 hrs) in methicillin-resistant Staphylococcus aureus 33827 infected in in vitro pharmacokinetic model at 3 mg/ml using 10^6 CFU/ml inoculum; procedure, shortened: as §2
Staphylococcus aureus [21] = test: AUBKC (0 to 24 hrs) in methicillin-resistant Staphylococcus aureus 33815 infected in in vitro pharmacokinetic model at 3 mg/ml using 10^6 CFU/ml inoculum; procedure, shortened: as §2
Staphylococcus aureus [22] = test: AUBKC (0 to 48 hrs) in methicillin-resistant Staphylococcus aureus 33922 infected in in vitro pharmacokinetic model at 3 mg/ml using 10^6 CFU/ml inoculum; procedure, shortened: as §2
Staphylococcus aureus [23] = test: AUBKC (0 to 48 hrs) in methicillin-resistant Staphylococcus aureus 33827 infected in in vitro pharmacokinetic model at 3 mg/ml using 10^6 CFU/ml inoculum; procedure, shortened: as §2
Staphylococcus aureus [24] = test: AUBKC (0 to 48 hrs) in methicillin-resistant Staphylococcus aureus 33815 infected in in vitro pharmacokinetic model at 3 mg/ml using 10^6 CFU/ml inoculum; procedure, shortened: as §2

With `CN[C@H](CC(C)C)C(=O)N[C@H]1C(=O)N[C@@H](CC(N)=O)C(=O)N[C@H]2C(=O)N[C@H]3C(=O)N[C@H](C(=O)N[C@H](C(=O)O)c4cc(O)cc(O)c4-c4cc3ccc4O)[C@H](O)c3ccc(c(Cl)c3)Oc3cc2cc(c3O[C@@H]2O[C@H](CO)[C@@H](O)[C@H](O)[C@H]2O[C@H]2C[C@](C)(N)[C@H](O)[C@H](C)O2)Oc2ccc(cc2Cl)[C@H]1O` [VANCOMYCIN] the Time (Staphylococcus aureus [1]) was 12 h, the Time (Staphylococcus aureus [2]) was 24 h and the Time (Staphylococcus aureus [3]) was 12 h. For the same compound, the log10CFU/ml (Staphylococcus aureus [4]) was 2.2, the log10CFU/ml (Staphylococcus aureus [5]) was 1.8 and the log10CFU/ml (Staphylococcus aureus [6]) was 3.3. It also gave a log10CFU/ml (Staphylococcus aureus [7]) of 2.6, a log10CFU/ml (Staphylococcus aureus [8]) of 3.2 and a log10CFU/ml (Staphylococcus aureus [9]) of 2. For the same compound, the log10CFU/ml (Staphylococcus aureus [10]) was 3, the log10CFU/ml (Staphylococcus aureus [11]) was 4 and the log10CFU/ml (Staphylococcus aureus [12]) was 1.7. It also gave a log10CFU/ml (Staphylococcus aureus [13]) of 2.9, a log10CFU/ml (Staphylococcus aureus [14]) of 4.2 and a log10CFU/ml (Staphylococcus aureus [15]) of 1.6. For the same compound, the Time (Staphylococcus aureus [16]) was over 48 h, the Time (Staphylococcus aureus [17]) was 24 h and the Time (Staphylococcus aureus [18]) was 12 h. It also gave an AUBC (Staphylococcus aureus [19]) of 54.8 log10CFU/ml.hr, an AUBC (Staphylococcus aureus [20]) of 56.7 log10CFU/ml.hr and an AUBC (Staphylococcus aureus [21]) of 46.2 log10CFU/ml.hr. It also gave an AUBC (Staphylococcus aureus [22]) of 80.1 log10CFU/ml.hr, an AUBC (Staphylococcus aureus [23]) of 61.9 log10CFU/ml.hr and an AUBC (Staphylococcus aureus [24]) of 97.4 log10CFU/ml.hr.
